Sampled rows, rich in hits. Any-hit rate of the full collection: about 4.3%.
WT yeast gro inh = growth inhibition of WT yeast, mitochondrial fusion screen; mitochondrial fusion phenotypic screen, WT strain; actives 2.1% (n = 190,000); inhibition, % at 10 µM; in the data active = inhibition above about 58%; tested in S. cerevisiae
Yeast life ext = extends the lifespan of yeast; actives 0.68% (n = 130,000); S. cerevisiae growth with nicotinamide, OD615; deaD strain in restrictive glucose medium; AID 775; inhibition of the nicotinamide effect, % at 10 µM;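 active = inhibition above a set limit, placed 3 SD over the median of all compounds, cut at about 26% in these data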;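 note: 0% = nicotinamide-treated wells and 100% = cells grown without nicotinamide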
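Measured by: optical density (absorbance) at 615 nm; System: modified budding yeast, DeaD strain; Medium: restrictive CSMM-D dextrose medium; Timing: 4 h preincubation then 48 h treatment at 30 °C.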
RAM network inh = inhibitors of the yeast RAM network. S. cerevisiae dse1pr::URA3 reporter, 5-FOA growth OD615, 2 d; analog-sensitive cbk1-as2 kinase mutant strain. inhibition, % at 50 µM. actives 1.8% (n = 190,000). AID 868;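 active = inhibition above a set limit, 3 SD over mean compound inhibition, cut at about 8.4% in these data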;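 note: 0% = DMSO-only wells with no growth and 100% = 10 µM 1-NA-PP1 full growth; inhibition rescues growth on 5-FOA so higher OD means more RAM inhibition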
Yeast growth inh = chemicals that inhibit yeast BB579 growth in restrictive medium (lifespan-shortening candidates) | S. cerevisiae BB579 growth, OD615, 48 h | actives 0.51% (n = 140,000) | inhibition, % at 10 µM | AID 804;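 active = inhibition above a set limit, 3 SD over the mean compound inhibition, cut at about 44% in these data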
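System: Saccharomyces cerevisiae DeaD strain BB579, replicative lifespan model yeast | Buffer or medium: Restrictive glucose-based CSMM-D medium | Times: 4 h preincubation and 48 h exposure at 30 °C | Detection: OD615 turbidity measurement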
Active calls of the source: *; nt = no result given.

SMILES	WT yeast gro inh	Yeast life ext	RAM network inh	Yeast growth inh
O=S(Cc1cc(Sc2ccccc2)nc(-c2ccccc2)n1)c1ccccc1 (centres undefined)	59*	5	8	-37
N#CC1=C(N)C2=CCCC[C@H]2[C@H](c2ccc(Br)cc2)C1(C#N)C#N	68*	0	2	-14
O=C(CSc1ccc(F)cc1)Nc1ccccc1Br	11	nt	11*	nt
Cc1ccccc1-n1nnnc1Sc1nnnn1-c1ccccc1	-7	39*	0	-6
O=C(O)/C(=C\c1ccccc1Cl)c1ccc(S(=O)(=O)N2CCCCC2)s1	-11	9	5	-18
CCOC(=O)c1c(C)[nH]c(C)c1C(=O)CSc1nc2ccccc2c(=O)n1-c1ccccc1C	27	5	9.7*	9
COc1ccc(NC(=O)C2CCN(S(=O)(=O)c3ccc(Br)s3)CC2)cc1OC	-3	17	10*	-44
O=C(c1ccc(Br)o1)N1CCN(c2ccc3nnc(-c4ccc(F)cc4)n3n2)CC1	-1	-5	7	-15
CN1CCN(C(=S)Nc2cc(S(=O)(=O)N3CCOCC3)ccc2Cl)CC1	12	nt	1	nt
C/C(=N\NC(=S)NC1CCCCC1)c1ccc(OC(F)F)cc1OC(F)F	66*	nt	1	nt
CCOC(=O)CN(C(=O)CSc1nnc2c(n1)[nH]c1ccccc12)c1ccccc1	3	-5	5	-16
CCC1Oc2ccccc2N(CC(=O)NCc2ccco2)C1=O (centres undefined)	-7	nt	-1	nt
COc1ccc2[nH]c3c(=O)n(CCCCCC(=O)NCCC(C)C)c(=S)[nH]c3c2c1	5	nt	3	nt
O=C(O)COn1c(-c2ccc(Cl)cc2)nc2ccc(Cl)cc21	8	nt	5	nt
O=C(O)COC(=O)C1C(c2ccccc2)C(C(=O)O)C1c1ccccc1 (centres undefined)	-5	nt	1	nt
COc1ccc2c(c1)-c1nc(/N=C/c3ccc(O)cc3)sc1CC2	32	-5	1	-3
Cc1ccc(/C(C#N)=C\c2cn(C)c3ccccc23)cc1	53	-4	8.9*	-60
Cc1ccc(C)c(NC(=S)NCc2ccc3[nH]c4c(c3c2)CCCC4)c1	80*	0	2	18
O=C(Nc1ccn(Cc2ccc(Cl)cc2)n1)c1ccccc1	6	nt	1	nt
Cc1nc(N/N=C/c2ccccn2)sc1C	47	-3	0	44*
O=C1c2ccccc2C(=O)c2cc(S(=O)(=O)Nc3ccccc3)ccc21	72*	5	2	-61
Cn1c(CCCCCN)nc2ccccc21	8	30*	2	-1
CCOC(=O)C1CCN(c2ncnc3c2nnn3Cc2ccccc2Cl)CC1	42	nt	8.4*	nt
C(=N\Nc1nc(Nc2ccccc2)nc(N2CCCCC2)n1)/c1ccco1	69*	nt	-2	nt
Oc1cc(-c2ccccc2)c2ccccc2c1	47	-8	-1	97*
SMILES	WT yeast gro inh	Yeast life ext	RAM network inh	Yeast growth inh
COC(=O)C1=C(C(=O)OC)SC(=C2C(=S)C(C)(C)N(C(=O)C(C)C)c3ccccc32)S1	41	35*	7	-24
COc1ccc(OC)c(C2C(C(C)=O)=C(O)C(=O)N2Cc2cccnc2)c1 (centres undefined)	2	82*	2	-27
CCN1CCN(c2ccc(NC(=O)c3ccc([N+](=O)[O-])o3)cc2Cl)CC1	9	nt	1	nt
Cc1cc(C)c(N2CCN(S(=O)(=O)N3CCCCCC3)CC2)c(C)c1	61*	-6	11*	-68
COc1cc(SC)ccc1C(=O)NCCOc1ccc(C)c(C)c1	64*	-5	2	-56
O=C(Oc1ccc(Cl)c2cccnc12)c1ccco1	6	-18	0	96*
CCOC(=O)N1CCN(Cc2cn[nH]c2-c2cc3ccccc3o2)CC1	-14	nt	2	nt
CCOC(=O)CSc1c(-c2ccc(Cl)cc2)[nH]c2ccccc12	-10	-2	1	-8
O=C(OCc1cc(Cl)ccc1OC(F)F)c1cncc(Br)c1	60*	nt	2	nt
O=C(Nc1scc(-c2ccc(F)cc2)c1C(=O)O)c1ccco1	-17	97*	4	-18
COc1ccc(OC)c(NC(=O)C2=C(C)NC(=O)NC2c2cccs2)c1 (centres undefined)	-3	nt	1	nt
CC(C)CCNCC1OCc2ccccc2CO1	1	9	-1	-20
COc1ccc(C(c2c(C)[nH]n(C(N)=S)c2=O)C(C#N)C#N)cc1 (centres undefined)	1	nt	-1	37
COC(=O)c1sc2cc([N+](=O)[O-])cc(SCC(C)C)c2c1N	-1	7	11*	-51

From PubChem BioAssay
